In brackets after ≈: the same amount, converted by molar mass. Activity calls are given as the source filed them. The calls are words filed in the database; no cut-off is given here.
How the values were obtained:
[1] = Permeability of the compound at 10 umol/L incubated for 3 hrs by LC/MS/MS detection based PAMPA method; type: ADME; conditions: read-out: permeability
Procedure, shortened: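 PAMPA: donor buffer pH 7.4 holding 10 μmol/L compound; acceptor filter coated with GIT-0 lipid, acceptor sink buffer. 3 h at room temperature. Compound in donor and acceptor wells quantified by LC/MS/MS.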

[2] = Partition coefficient between 1-octanol and aqueous buffer, log D of the compound at pH 7.4 buffer by chromatography; type: physicochemical; conditions: 1-octanol/aqueous buffer
Procedure, shortened: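 log D as octanol/buffer partition at pH 7.4, determined chromatographically.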

[3] = Solubility in aqueous buffer solution at pH 6.8 by UV absorbance spectroscopy; type: physicochemical
Procedure, shortened: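 Compound in DMSO spiked into aqueous buffer pH 6.8 and incubated. Precipitate removed by filtration, dissolved compound quantified by UV absorbance of the filtrate.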

[4] = target: CDK9/cyclin T1 (Homo sapiens, UniProt P50750); type: protein-complex assay
[5] = organism: Homo sapiens; assay: Selectivity index, ratio of IC50 for inhibition of GST-tagged human CDK2/CCNA2 (04 to 103 residues) to IC50 for inhibition of N-terminal FLAG-tagged human full-length CDK12 (1 to 1490 residues)/N-terminal His-tagged CycK (1 to 580 residues) expressed in Sf9 cells
Procedure, shortened: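 Ratio of two IC50s. CDK2/CCNA2: radiometric assay, 1.8 mU/well enzyme, histone H1 (1 μg/well), 500 nM [γ-33P]ATP, 5 min compound preincubation, 20 min at room temperature, TCA stop, filter-bound counts. In-house CDK12/CycK (30 nM): LANCE TR-FRET, ULight-4E-BP1 peptide 150 nM, ATP 10 μM, HEPES pH 7.5, 60 min preincubation, EDTA/Eu-antibody stop.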

[6] = target: CDK12/Cyclin K (Homo sapiens, UniProt Q9NYV4); assay: Inhibition of N-terminal FLAG-tagged human full-length CDK12 (1 to 1490 residues)/N-terminal His-tagged CycK (1 to 580 residues) expressed in Sf9 cells assessed as reduction in ATP-dependent ULight-4E-BP1 (Thr37/Thr46) substrate peptide phosphorylation pre-incubated for 60 mins by LANCE Ultra assay
[7] = target: CDK2/Cyclin A2 (Homo sapiens, UniProt P24941); assay: Inhibition of GST-tagged human CDK2/CCNA2 (04 to 103 residues) pre-incubated for 5 mins before addition of histone H1 substrate and [gamma-33P]ATP and measured after 20 mins by radiometric assay; type: protein-complex assay
Procedure, shortened: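 GST-CDK2/CCNA2 at 1.8 mU/well in 25 mM HEPES pH 7.5, 10 mM Mg acetate, 1 mM DTT. Compound and enzyme together 5 min at room temperature before ATP start. Final levels: histone H1 1 μg/well, [γ-33P]ATP 500 nM. Reaction 20 min at room temperature, stopped with 10% TCA. Filter capture, phosphoric acid wash, scintillation counting. IC50 reported.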

[8] = target: CDK8/Cyclin C (Homo sapiens, UniProt P49336); assay: Inhibition of GST-tagged human CDK8/CycC (04 to 109 residues) using kinase tracer 236 probe incubated for 60 mins by TR-FRET assay; type: protein-complex assay
[9] = target: STE20/SPS1-related proline-alanine-rich protein kinase (Homo sapiens) (UniProt Q9UEW8); assay: Inhibition of N-terminal His tagged recombinant full-length human STK39 expressed in baculovirus infected Sf9 cells at 1 uM
[10] = test system: SK-BR-3; assay: Growth inhibition of human SK-BR-3 cells incubated for 72 hrs by cell-titer-Glo luminescent cell viability assay; type: functional; conditions: SK-BR-3, 72 h
Procedure, shortened: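 SK-BR-3 (ATCC) kept in medium with 10% FBS, penicillin and streptomycin, subcultured every 3 days. 3 × 10^3 cells seeded, left overnight, then compound diluted in culture medium added. Viability by CellTiter-Glo luminescence after 72 h.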

[11] = target: T1, Dual specificity tyrosine-phosphorylation-regulated kinase 2 (Homo sapiens) (UniProt Q92630); assay: Inhibition of N-terminal GST tagged recombinant full-length human DYRK2 expressed in Escherichia coli at 1 uM
T1 sequence (whole entry): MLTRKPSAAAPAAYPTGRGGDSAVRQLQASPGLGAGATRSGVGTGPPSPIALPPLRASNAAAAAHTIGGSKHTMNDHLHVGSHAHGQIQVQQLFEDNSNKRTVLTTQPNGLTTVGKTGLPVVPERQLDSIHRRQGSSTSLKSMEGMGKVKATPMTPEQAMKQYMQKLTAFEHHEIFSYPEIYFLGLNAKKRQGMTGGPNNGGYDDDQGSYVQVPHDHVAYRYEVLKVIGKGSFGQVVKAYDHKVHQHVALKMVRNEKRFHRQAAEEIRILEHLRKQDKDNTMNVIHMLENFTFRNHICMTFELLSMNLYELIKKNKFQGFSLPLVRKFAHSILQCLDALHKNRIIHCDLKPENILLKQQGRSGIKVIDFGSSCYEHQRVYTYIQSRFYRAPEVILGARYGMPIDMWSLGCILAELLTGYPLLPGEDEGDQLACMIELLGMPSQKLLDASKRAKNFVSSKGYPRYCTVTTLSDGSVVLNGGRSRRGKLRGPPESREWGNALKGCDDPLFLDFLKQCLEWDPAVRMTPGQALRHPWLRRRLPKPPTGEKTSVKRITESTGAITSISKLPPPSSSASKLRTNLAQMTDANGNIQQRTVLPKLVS

[12] = target: T2, Serine/threonine-protein kinase TAO1 (Homo sapiens) (UniProt Q7L7X3); assay: Inhibition of N-terminal GST tagged recombinant human TAOK1 (1 to 314 residues) expressed in baculovirus infected Sf9 cells at 1 uM
T2 sequence (whole entry): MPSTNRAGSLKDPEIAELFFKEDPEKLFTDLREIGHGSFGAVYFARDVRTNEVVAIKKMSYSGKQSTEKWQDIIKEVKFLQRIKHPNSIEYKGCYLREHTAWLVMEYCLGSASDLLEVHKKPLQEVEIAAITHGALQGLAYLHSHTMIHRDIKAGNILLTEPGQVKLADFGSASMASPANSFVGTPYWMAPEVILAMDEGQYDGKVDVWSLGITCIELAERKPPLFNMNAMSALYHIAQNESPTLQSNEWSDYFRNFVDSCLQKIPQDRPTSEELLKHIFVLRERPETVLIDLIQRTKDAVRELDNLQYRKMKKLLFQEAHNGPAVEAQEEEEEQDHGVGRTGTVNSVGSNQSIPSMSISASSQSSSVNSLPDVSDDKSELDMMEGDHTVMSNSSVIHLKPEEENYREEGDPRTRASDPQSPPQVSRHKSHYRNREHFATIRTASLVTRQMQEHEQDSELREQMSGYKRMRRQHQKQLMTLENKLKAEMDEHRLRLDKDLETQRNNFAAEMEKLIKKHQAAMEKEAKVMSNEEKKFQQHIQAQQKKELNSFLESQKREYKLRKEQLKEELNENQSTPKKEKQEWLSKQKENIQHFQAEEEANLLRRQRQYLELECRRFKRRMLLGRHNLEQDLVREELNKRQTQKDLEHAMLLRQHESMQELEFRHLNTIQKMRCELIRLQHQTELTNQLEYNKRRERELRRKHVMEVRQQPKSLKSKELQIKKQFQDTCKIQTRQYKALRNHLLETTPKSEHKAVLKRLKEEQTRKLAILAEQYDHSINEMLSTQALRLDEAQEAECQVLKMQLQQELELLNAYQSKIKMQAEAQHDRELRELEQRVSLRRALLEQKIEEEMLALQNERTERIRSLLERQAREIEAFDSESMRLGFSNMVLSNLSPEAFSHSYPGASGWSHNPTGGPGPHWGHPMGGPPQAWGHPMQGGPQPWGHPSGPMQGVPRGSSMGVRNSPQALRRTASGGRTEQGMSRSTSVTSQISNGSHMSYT

[13] = target: CDK7/Cyclin H/MNAT1 (Homo sapiens, UniProt P50613)
[14] = target: Cyclin-dependent kinase 12 (Homo sapiens, UniProt Q9NYV4); assay: Time dependent inhibition of human CDK12 incubated for 0 to 5 hrs using ULight-4E-BP1 (Thr37/Thr46) substrate by LANCE system based assay
Cyclin-dependent kinase 12, sequence (Q9NYV4 whole entry, looked up): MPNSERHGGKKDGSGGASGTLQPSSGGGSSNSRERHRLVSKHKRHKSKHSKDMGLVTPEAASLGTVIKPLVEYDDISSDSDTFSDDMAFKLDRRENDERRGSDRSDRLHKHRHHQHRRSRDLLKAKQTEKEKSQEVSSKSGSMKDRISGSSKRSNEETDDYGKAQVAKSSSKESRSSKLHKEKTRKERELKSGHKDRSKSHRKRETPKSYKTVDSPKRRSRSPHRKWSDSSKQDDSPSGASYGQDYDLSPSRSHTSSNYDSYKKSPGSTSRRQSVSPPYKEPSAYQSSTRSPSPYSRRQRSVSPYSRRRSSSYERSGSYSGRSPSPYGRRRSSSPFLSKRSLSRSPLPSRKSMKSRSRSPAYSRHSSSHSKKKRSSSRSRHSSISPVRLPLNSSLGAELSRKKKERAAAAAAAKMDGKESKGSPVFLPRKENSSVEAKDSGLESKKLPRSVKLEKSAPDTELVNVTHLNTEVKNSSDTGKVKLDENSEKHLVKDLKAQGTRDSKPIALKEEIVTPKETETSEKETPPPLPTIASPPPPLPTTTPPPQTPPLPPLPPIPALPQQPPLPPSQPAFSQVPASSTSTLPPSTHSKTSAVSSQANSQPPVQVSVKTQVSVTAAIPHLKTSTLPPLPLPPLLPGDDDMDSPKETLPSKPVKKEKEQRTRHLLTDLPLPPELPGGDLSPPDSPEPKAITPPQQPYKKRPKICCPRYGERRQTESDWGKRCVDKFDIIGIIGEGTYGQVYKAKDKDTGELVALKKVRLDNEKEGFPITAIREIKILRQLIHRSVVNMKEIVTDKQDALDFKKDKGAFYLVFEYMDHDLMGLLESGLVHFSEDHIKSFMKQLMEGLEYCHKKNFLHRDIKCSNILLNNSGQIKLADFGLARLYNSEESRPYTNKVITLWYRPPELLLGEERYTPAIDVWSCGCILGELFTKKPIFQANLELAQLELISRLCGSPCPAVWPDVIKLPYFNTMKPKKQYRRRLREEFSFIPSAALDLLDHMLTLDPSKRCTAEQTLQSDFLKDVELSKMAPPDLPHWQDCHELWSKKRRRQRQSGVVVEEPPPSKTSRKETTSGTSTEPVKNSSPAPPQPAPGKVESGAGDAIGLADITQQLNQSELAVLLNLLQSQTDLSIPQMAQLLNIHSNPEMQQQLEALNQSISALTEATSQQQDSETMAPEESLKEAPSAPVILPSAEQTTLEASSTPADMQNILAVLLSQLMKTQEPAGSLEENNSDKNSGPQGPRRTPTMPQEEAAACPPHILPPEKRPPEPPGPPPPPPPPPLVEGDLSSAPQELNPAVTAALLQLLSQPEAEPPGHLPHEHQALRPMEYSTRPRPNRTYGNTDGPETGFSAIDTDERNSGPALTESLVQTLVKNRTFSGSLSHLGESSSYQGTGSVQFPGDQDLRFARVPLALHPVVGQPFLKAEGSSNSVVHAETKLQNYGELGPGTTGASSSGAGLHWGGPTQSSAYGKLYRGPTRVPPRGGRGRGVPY

CDK12/Cyclin K, sequence (O75909 whole entry, the tested form may be a part): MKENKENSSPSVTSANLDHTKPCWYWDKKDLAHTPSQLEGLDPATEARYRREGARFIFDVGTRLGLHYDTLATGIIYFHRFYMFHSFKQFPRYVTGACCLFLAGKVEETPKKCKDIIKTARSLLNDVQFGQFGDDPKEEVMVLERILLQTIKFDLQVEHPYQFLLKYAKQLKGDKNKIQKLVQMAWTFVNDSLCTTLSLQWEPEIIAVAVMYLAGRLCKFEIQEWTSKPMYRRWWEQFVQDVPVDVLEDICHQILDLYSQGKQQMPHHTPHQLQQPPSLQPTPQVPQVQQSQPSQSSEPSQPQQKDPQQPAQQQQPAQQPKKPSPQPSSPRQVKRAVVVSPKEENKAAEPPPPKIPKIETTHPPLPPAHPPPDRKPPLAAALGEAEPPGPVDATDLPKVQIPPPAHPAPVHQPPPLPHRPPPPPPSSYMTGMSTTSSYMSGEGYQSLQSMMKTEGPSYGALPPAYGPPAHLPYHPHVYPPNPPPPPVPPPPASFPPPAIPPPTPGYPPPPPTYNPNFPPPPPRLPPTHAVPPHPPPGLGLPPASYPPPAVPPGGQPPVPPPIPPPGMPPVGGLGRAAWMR
CDK12/Cyclin K, sequence (Q9NYV4 whole entry, the tested form may be a part): as the sequence (Q9NYV4 whole entry, looked up) above
CDK9/cyclin T1, sequence (O60563 whole entry, the tested form may be a part): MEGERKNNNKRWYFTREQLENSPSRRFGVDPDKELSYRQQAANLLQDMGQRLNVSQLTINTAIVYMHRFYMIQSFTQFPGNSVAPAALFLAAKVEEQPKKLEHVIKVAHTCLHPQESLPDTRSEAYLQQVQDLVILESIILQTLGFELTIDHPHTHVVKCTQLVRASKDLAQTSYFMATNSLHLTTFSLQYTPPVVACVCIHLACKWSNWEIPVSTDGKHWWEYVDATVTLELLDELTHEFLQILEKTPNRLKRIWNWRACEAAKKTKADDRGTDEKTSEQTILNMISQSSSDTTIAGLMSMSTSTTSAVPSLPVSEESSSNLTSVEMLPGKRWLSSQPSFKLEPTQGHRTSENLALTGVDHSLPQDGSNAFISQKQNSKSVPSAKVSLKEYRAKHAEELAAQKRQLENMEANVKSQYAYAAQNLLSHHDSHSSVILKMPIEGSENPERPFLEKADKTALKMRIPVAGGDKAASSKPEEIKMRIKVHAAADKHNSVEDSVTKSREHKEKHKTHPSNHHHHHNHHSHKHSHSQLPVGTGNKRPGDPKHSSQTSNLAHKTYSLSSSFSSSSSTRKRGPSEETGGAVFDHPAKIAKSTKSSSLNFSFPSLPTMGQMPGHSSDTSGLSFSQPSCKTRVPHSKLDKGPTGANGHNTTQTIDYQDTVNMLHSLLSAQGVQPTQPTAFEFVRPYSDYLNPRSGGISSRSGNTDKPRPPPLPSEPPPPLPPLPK
CDK9/cyclin T1, sequence (P50750 whole entry, the tested form may be a part): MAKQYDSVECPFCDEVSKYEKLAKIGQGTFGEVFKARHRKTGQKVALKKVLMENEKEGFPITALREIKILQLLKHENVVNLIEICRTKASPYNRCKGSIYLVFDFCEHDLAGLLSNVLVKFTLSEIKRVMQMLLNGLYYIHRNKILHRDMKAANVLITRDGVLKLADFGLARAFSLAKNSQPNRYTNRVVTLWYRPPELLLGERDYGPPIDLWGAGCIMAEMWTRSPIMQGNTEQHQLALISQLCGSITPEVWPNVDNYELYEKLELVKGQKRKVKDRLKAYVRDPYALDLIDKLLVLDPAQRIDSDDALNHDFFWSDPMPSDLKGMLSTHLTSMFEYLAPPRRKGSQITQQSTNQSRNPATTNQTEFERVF
CDK7/Cyclin H/MNAT1, sequence (P51946 whole entry): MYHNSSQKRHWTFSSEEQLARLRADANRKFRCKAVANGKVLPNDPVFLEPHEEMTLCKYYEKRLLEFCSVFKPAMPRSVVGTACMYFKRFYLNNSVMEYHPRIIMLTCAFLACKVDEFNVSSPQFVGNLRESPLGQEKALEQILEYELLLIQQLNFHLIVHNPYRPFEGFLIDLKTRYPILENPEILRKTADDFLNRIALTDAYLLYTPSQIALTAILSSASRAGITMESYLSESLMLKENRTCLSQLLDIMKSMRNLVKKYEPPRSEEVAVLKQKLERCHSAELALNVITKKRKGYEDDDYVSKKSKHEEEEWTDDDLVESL
CDK7/Cyclin H/MNAT1, sequence (P50613 whole entry): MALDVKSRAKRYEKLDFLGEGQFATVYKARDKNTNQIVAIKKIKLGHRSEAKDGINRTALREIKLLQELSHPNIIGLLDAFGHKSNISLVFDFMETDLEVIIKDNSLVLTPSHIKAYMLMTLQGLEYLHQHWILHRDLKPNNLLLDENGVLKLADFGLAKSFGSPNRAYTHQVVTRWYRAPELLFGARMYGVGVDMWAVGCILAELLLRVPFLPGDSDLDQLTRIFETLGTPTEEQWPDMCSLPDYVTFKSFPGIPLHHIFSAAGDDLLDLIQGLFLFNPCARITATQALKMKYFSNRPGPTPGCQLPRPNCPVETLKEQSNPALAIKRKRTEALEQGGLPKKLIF
CDK7/Cyclin H/MNAT1, sequence (P51948 whole entry, further chain): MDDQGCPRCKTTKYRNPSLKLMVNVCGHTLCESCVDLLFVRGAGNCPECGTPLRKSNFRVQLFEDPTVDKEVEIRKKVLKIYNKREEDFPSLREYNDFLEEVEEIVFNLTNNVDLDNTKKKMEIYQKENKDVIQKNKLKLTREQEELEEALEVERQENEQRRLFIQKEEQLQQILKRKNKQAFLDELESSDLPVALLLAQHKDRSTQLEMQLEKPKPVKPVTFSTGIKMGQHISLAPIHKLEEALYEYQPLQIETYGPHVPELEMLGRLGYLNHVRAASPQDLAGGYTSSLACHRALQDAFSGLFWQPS
CDK8/Cyclin C, sequence (P49336 whole entry, the tested form may be a part): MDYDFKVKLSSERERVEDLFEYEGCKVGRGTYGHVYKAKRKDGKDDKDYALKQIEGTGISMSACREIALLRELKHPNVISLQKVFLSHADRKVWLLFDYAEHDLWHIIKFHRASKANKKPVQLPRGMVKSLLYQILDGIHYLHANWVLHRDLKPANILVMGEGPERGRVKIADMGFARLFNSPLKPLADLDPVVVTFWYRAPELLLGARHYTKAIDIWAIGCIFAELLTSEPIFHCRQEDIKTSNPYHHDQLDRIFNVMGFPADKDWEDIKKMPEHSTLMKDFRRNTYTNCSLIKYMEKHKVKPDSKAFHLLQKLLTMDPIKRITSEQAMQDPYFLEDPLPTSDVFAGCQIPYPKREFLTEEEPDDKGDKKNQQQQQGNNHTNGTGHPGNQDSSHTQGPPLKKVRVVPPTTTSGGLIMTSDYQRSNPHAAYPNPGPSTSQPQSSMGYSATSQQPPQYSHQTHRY
CDK8/Cyclin C, sequence (P24863 whole entry, further chain, the tested form may be a part): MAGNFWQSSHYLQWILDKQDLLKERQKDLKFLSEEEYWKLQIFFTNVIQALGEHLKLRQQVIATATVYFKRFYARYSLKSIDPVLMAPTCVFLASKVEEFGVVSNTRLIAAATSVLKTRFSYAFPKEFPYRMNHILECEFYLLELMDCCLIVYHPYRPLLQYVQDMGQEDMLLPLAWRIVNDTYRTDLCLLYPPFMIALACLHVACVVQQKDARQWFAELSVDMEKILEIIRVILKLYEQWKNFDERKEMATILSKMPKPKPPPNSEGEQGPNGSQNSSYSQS

Row | SMILES | IC50 [6] | IC50 [7] | further results
1 | Cn1cc(-c2ccc(N(C(=O)NCc3ccccc3)[C@H]3CC[C@H](Nc4ccc(C#N)cn4)CC3)cc2)cn1 | 63 nM | > 100000 nM | Papp at 3 h, 10 µM [1]: 28.8 ×10⁻⁶ cm/s; chromatographic logD [2]: 2.8; solubility [3]: 0.33 µg/mL (≈ 0.653 µM); IC50 [4]: > 30000 nM; Ratio IC50 [5]: > 800
2 | Cn1cc(-c2ccc(N(C(=O)NCC3CCCCC3)[C@H]3CC[C@H](Nc4ccc(C#N)cn4)CC3)cc2)cn1 | 99 nM | > 100000 nM | –
3 | Cn1cc(-c2ccc(N(C(=O)NCc3ccccc3)[C@H]3CC[C@H](Nc4ccc(C#N)cn4)CC3)cc2)ccc1=O | – | – | Papp at 3 h, 10 µM [1]: 27.3 ×10⁻⁶ cm/s; IC50 [8]: > 10000 nM; chromatographic logD [2]: 2.4; solubility [3]: 7.7 µg/mL (≈ 14.5 µM); inhibition [9]: > 80%; IC50 [4]: 16000 nM; GI50 [10]: 800 nM; inhibition [11]: > 80%; inhibition [12]: > 80%; IC50 [13]: > 10000 nM; TDI [14]: inactive
4 | CCNC(=O)N(c1ccc(-c2cnn(C)c2)cc1)[C@H]1CC[C@H](Nc2ccc(C#N)cn2)CC1 | 460 nM | 4800 nM | –
5 | Cn1cc(-c2ccc(N[C@H]3CC[C@H](Nc4ccc(C#N)cn4)CC3)cc2)cn1 | 8600 nM | 9800 nM | –
6 | Cn1cc(-c2ccc(CN3CCC(Nc4ccc(C#N)cn4)CC3)cc2)cn1 | 16000 nM | – | –
7 | Cn1cc(-c2ccc(S(=O)(=O)N3CCC(Nc4ccc(C#N)cc4)CC3)cc2)cn1 | > 30000 nM | – | –
8 | Cn1cc(-c2ccc(S(=O)(=O)N3CCC(Nc4ccccn4)CC3)cc2)cn1 | > 30000 nM | 1200 nM | –
9 | N#Cc1ccc(N[C@H]2CC[C@H](N(C(=O)NCc3ccccc3)c3ccc(-c4cccnc4)cc3)CC2)nc1 | 59 nM | > 100000 nM | Papp at 3 h, 10 µM [1]: 28 ×10⁻⁶ cm/s; chromatographic logD [2]: 3; solubility [3]: 0.67 µg/mL (≈ 1.33 µM); IC50 [4]: > 30000 nM
10 | Cn1c(-c2ccc(N(C(=O)NCc3ccccc3)[C@H]3CC[C@H](Nc4ccc(C#N)cn4)CC3)cc2)cccc1=O | 310 nM | 27000 nM | chromatographic logD [2]: 2.6; solubility [3]: < 0.09 µg/mL; IC50 [4]: > 30000 nM
11 | Cn1cc(-c2ccc(S(=O)(=O)N3CCC(Nc4cccc(C#N)n4)CC3)cc2)cn1 | > 30000 nM | 46000 nM | –
12 | Cn1cc(-c2ccc(N([C@H]3CC[C@H](Nc4ccc(C#N)cn4)CC3)S(C)(=O)=O)cc2)cn1 | 110 nM | 31 nM | –
13 | Cn1cc(-c2ccc(C(=O)N3CCC(Nc4ccc(C#N)cn4)CC3)cc2)cn1 | 23000 nM | – | –
14 | CC(=O)N(c1ccc(-c2cnn(C)c2)cc1)[C@H]1CC[C@@H](Nc2ccc(C#N)cn2)CC1 | > 30000 nM | > 100000 nM | –
15 | Cn1cc(-c2ccc(S(=O)(=O)N3CCC(Nc4ccc(C(F)(F)F)cn4)CC3)cc2)cn1 | 1800 nM | 5.8 nM | –
16 | COC(=O)N(c1ccc(-c2cnn(C)c2)cc1)[C@H]1CC[C@H](Nc2ccc(C#N)cn2)CC1 | 200 nM | 1600 nM | –
17 | Cn1cc(-c2ccc(N(C(=O)OCc3ccccc3)[C@H]3CC[C@H](Nc4ccc(C#N)cn4)CC3)cc2)cn1 | 640 nM | 2500 nM | –
18 | Cn1ccc(-c2ccc(N(C(=O)NCc3ccccc3)[C@H]3CC[C@H](Nc4ccc(C#N)cn4)CC3)cc2)cc1=O | 44 nM | > 100000 nM | Papp at 3 h, 10 µM [1]: 24.7 ×10⁻⁶ cm/s; chromatographic logD [2]: 2.3; solubility [3]: < 0.08 µg/mL; IC50 [4]: > 30000 nM
19 | Cn1cc(-c2ccc(N(C(=O)CCc3ccccc3)[C@H]3CC[C@H](Nc4ccc(C#N)cn4)CC3)cc2)cn1 | 160 nM | 2900 nM | –
20 | N#Cc1ccc(N[C@H]2CC[C@H](N(C(=O)NCc3ccccc3)c3ccccc3)CC2)nc1 | 63 nM | 56000 nM | chromatographic logD [2]: 3.3; solubility [3]: 4 µg/mL (≈ 9.4 µM); IC50 [4]: > 30000 nM
21 | CC(=O)N(c1ccc(-c2cnn(C)c2)cc1)[C@H]1CC[C@H](Nc2ccc(C#N)cn2)CC1 | 130 nM | 470 nM | –
22 | Cn1cc(-c2ccc(S(=O)(=O)N3CCC(Nc4cc(C#N)ccn4)CC3)cc2)cn1 | > 30000 nM | 32 nM | –
23 | CC(=O)N(c1ccc(-c2cnn(C)c2)cc1)[C@H]1CC[C@H](Nc2ncc3ccccc3n2)CC1 | 13 nM | 24 nM | –
24 | CN(c1ccc(C#N)cn1)C1CCN(S(=O)(=O)c2ccc(-c3cnn(C)c3)cc2)CC1 | > 30000 nM | 68000 nM | –
25 | Cn1cc(-c2ccc(S(=O)(=O)N3CCC(Nc4ccc(C#N)cn4)CC3)cc2)cn1 | 360 nM | 10 nM | IC50 [8]: > 10000 nM; IC50 [4]: > 30000 nM; IC50 [13]: > 10000 nM
26 | CN(C)C/C=C/C(=O)Nc1ccc(C(=O)N2CCC[C@@H](Nc3ncc(Cl)c(-c4c[nH]c5ccccc45)n3)C2)cc1 | – | – | TDI [14]: Active
27 | COc1ccc(NC2CCN(S(=O)(=O)c3ccc(-c4cnn(C)c4)cc3)CC2)nc1 | > 30000 nM | 21000 nM | –
28 | Cn1cccc(-c2ccc(N(C(=O)NCc3ccccc3)[C@H]3CC[C@H](Nc4ccc(C#N)cn4)CC3)cc2)c1=O | 250 nM | 18000 nM | chromatographic logD [2]: 2.7; solubility [3]: 4.7 µg/mL (≈ 8.82 µM); IC50 [4]: 15000 nM

— ChEMBL document CHEMBL4145674, “Discovery of 3-Benzyl-1-( trans-4-((5-cyanopyridin-2-yl)amino)cyclohexyl)-1-arylurea Derivatives as Novel and Selective Cyclin-Dependent Kinase 12 (CDK12) Inhibitors” (J Med Chem, 2018)
